Results taken from ChEMBL document CHEMBL3877241 (J Med Chem, 2016).
Calls of active or inactive are those of the source. The rule behind the calls is not given here.

Key:
[1] = molecular target: Tyrosine-protein kinase JAK3 (Homo sapiens) (UniProt P52333); assay: Inhibition of JAK3 (unknown origin) at 0.1 uM preincubated for 20 mins followed by [33P]ATP addition measured after 120 mins by Hotspot assay relative to control
Procedure, shortened: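 Radiometric HotSpot kinase assay. Buffer: 20 mM HEPES pH 7.5, 10 mM MgCl2, 1 mM EGTA, 0.02% Brij35, 0.02 mg/mL BSA, 0.1 mM Na3VO4, 2 mM DTT, 1% DMSO. Compound added about 20 min before ATP/[33P]ATP (10 μM final). Reactions run 120 min at 25 °C, spotted on P81 filters and washed in phosphoric acid. Activity expressed relative to DMSO after background subtraction. Single-concentration panel at 100 nM in duplicate.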

Histone deacetylase 2 = Histone deacetylase 2 (Homo sapiens, UniProt Q92769); assay: Inhibition of full length human recombinant C-terminal GST-tagged HDAC2 (1 to 488 residues) expressed in insect cells preincubated with enzyme followed by fluorogenic Arg-His-Lys-Lys(Ac)-AMC substrate addition measured after 2 hrs by fluorescence assay
Chain of Histone deacetylase 2 (Q92769 whole entry, the tested form may be a part): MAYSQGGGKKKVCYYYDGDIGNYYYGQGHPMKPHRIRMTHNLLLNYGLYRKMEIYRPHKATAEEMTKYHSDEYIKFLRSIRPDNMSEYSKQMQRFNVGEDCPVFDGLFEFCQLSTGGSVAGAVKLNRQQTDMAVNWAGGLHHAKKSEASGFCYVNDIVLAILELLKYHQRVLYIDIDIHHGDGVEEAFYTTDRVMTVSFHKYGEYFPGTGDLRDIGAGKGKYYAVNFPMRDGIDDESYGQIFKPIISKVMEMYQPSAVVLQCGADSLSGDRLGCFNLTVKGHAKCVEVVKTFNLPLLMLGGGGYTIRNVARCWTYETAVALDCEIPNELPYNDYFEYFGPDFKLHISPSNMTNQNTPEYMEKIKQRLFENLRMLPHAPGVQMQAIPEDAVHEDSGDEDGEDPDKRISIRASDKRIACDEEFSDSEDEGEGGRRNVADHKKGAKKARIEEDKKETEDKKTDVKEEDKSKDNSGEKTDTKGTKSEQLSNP

[2] = molecular target: Histone deacetylase 9 (Homo sapiens) (UniProt Q9UKV0); assay: Inhibition of HDAC9 (unknown origin) at 10 uM preincubated with enzyme followed by acetyl-Lys(trifluoroacetyl)-AMC substrate addition measured after 2 hrs by fluorescence assay relative to control
Chain of Histone deacetylase 9 (Homo sapiens) (Q9UKV0 whole entry, canonical isoform): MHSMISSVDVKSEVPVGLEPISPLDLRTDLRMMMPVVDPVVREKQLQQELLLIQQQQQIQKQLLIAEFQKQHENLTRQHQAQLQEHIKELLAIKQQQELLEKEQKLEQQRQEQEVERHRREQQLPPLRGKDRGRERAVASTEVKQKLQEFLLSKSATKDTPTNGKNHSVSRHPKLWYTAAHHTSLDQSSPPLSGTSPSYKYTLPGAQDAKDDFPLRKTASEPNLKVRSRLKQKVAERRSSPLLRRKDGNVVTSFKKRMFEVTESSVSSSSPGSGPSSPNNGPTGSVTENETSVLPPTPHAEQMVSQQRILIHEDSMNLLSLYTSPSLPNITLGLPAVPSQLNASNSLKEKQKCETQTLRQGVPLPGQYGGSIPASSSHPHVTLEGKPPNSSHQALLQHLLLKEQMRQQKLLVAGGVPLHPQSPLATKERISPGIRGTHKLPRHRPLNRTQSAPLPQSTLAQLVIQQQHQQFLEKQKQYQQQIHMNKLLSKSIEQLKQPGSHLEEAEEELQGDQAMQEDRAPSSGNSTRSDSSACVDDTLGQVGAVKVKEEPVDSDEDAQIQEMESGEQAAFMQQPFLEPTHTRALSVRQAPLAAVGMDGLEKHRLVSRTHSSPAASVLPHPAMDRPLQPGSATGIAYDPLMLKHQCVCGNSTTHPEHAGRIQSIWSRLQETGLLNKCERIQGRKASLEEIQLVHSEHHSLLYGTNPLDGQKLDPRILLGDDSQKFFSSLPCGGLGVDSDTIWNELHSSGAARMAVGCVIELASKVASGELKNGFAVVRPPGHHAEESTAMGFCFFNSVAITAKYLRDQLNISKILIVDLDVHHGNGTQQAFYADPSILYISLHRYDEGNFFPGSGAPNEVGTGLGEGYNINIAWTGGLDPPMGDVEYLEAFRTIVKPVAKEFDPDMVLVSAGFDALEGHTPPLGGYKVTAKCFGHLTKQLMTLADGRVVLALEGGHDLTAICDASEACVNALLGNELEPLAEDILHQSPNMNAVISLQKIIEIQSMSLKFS
Procedure, shortened: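 Fluorogenic HDAC assay in 50 mM Tris-HCl pH 8.0, 137 mM NaCl, 2.7 mM KCl, 1 mM MgCl2. Enzyme pre-incubated with compound delivered in DMSO. Substrate then added: Arg-His-Lys(Ac) at 50 μM for most isoforms, or acetyl-Lys(trifluoroacetyl)-AMC for class IIa. Incubated 2 h at 30 °C, stopped with developer plus trichostatin A, read at Ex/Em 360/460 nm at endpoint. IC50 from 10-dose curves.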

[3] = molecular target: Phosphatidylinositol 4,5-bisphosphate 3-kinase catalytic subunit gamma isoform (Homo sapiens, UniProt P48736); assay: Inhibition of human PI3Kgamma (S144 to A1102 residues) expressed in mammalian expression system assessed as residual activity at 100 nM by KINOMEScan assay relative to control
Chain of Phosphatidylinositol 4,5-bisphosphate 3-kinase catalytic subunit gamma isoform (P48736 whole entry, looked up, the tested form may be a part, canonical isoform): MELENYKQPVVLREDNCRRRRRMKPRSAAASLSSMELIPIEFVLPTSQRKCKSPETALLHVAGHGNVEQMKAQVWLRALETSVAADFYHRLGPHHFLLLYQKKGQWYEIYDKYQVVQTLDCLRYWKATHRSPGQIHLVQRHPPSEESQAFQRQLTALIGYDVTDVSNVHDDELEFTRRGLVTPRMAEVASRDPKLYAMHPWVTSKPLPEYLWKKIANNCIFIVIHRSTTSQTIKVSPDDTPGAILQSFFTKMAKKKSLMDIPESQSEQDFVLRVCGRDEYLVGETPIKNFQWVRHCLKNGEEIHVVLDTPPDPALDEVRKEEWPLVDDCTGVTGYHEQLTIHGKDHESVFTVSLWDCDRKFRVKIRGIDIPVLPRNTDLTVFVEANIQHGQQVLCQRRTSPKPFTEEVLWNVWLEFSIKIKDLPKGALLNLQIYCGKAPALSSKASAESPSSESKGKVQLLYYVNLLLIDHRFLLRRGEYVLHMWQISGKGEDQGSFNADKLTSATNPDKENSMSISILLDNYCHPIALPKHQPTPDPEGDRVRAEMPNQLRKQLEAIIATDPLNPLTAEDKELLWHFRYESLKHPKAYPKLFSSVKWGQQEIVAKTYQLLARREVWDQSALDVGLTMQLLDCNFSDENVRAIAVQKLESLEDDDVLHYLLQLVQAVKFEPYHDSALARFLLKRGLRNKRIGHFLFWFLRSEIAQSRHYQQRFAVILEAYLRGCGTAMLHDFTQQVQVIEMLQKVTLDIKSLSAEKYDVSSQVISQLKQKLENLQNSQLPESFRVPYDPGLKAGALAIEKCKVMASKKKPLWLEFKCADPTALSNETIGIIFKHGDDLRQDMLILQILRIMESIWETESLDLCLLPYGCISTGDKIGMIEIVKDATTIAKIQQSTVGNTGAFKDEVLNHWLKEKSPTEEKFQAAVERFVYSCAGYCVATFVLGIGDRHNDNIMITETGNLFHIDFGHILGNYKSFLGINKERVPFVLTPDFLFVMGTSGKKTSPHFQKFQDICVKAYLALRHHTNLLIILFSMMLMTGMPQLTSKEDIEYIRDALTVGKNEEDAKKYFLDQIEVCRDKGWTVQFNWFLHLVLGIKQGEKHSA
Procedure, shortened: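 DiscoveRx competition-binding panel of 97 kinases, measuring binding to the kinase ATP site rather than catalytic turnover. The test compound was run at a single 100 nM concentration. Results are given as % of control binding.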

[4] = Antiproliferative activity against human HL60 cells; type: functional, cell-based; conditions: HL-60
cells = type: functional, cell-based; conditions: Homo sapiens, HEL 92.1.7, 36 h
[5] = molecular target: T1, Protein deacetylase HDAC6 (Homo sapiens) (UniProt Q9UBN7); assay: Inhibition of HDAC6 in HEL 92.1.7 cells harboring JAK2 V617F mutant assessed as increase in acetylated tubulin level at 0.1 uM after 1 hr by immunoblot method; type: cell-based
T1 sequence (whole entry): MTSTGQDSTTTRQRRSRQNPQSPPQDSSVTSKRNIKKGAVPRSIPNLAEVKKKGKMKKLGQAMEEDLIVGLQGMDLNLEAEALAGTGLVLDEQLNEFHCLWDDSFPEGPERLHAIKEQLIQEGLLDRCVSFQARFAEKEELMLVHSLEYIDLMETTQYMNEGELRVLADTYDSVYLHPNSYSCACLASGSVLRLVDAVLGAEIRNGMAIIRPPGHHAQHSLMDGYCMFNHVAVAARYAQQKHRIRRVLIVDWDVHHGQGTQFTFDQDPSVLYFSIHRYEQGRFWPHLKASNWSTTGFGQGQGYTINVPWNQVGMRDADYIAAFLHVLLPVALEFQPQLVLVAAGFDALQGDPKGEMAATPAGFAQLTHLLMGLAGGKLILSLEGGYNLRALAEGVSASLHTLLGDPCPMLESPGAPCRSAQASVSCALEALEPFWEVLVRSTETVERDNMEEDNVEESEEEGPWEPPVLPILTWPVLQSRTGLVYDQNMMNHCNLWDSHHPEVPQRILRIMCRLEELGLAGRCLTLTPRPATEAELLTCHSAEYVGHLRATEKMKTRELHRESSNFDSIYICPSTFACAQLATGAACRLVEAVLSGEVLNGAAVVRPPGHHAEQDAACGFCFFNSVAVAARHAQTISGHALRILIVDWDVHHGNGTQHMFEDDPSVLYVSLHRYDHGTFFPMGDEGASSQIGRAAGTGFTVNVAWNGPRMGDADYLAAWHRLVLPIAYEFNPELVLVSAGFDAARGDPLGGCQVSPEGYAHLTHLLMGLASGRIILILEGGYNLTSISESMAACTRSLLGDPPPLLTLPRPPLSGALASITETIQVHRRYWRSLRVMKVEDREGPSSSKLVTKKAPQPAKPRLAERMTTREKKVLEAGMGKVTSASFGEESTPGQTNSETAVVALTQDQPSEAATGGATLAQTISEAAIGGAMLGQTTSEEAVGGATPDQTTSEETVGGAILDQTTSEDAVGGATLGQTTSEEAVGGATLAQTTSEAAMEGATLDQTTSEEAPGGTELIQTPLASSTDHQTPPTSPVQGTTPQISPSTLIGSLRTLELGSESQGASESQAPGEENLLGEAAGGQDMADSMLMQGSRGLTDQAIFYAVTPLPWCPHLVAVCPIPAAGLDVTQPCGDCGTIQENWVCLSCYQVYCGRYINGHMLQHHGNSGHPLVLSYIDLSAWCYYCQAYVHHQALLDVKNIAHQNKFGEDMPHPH
Procedure, shortened: (§1)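 HEL92.1.7 cells seeded at 5x10^5/mL and treated 1 h at 0, 0.1, 0.5 and 1 μM. Lysed in RIPA with phosphatase/protease inhibitors, run on 10% SDS-PAGE and blotted to PVDF. Probed for acetyl-tubulin, acetyl-H3 (Lys9/Lys14), p-JAK2 (Y1007/1008) and p-STAT5 (Tyr694); membranes re-probed for tubulin, H3, JAK2 and STAT5. Quantified by densitometry.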

MOLM-14 [6] = assay: Induction of apoptosis in human MOLM14 cells assessed as early apoptotic cells at 0.75 uM after 48 hrs by Annexin-V FITC/propidium iodide staining based flow cytometry (reference value: 3.6 to 3.7%); type: functional
Procedure, shortened: (§2)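 MOLM-14 cells treated 48 h at the stated concentrations; doxorubicin as positive control. Stained with Annexin V-FITC and propidium iodide and analysed by flow cytometry (at least 10,000 events). Gated quadrants: Annexin V−/PI− viable, Annexin V+/PI− early apoptotic, Annexin V+/PI+ late apoptotic.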

MOLM-14 [7] = assay: Induction of apoptosis in human MOLM14 cells assessed as late apoptotic cells at 0.75 uM after 48 hrs by Annexin-V FITC/propidium iodide staining based flow cytometry (reference value: 2.1 to 2.2%); type: functional; procedure, shortened: as §2
MOLM-14 [8] = assay: Induction of apoptosis in human MOLM14 cells assessed as necrotic cells at 1.5 uM after 48 hrs by Annexin-V FITC/propidium iodide staining based flow cytometry (reference value: 0.1%); type: functional
[9] = test system: Tyrosine-protein kinase JAK2 (Homo sapiens), O60674 [V617F]; assay: Inhibition of JAK2 V617F mutant in HEL 92.1.7 cells assessed as decrease in STAT5 phosphorylation at antiproliferative IC50 after 1 hr by immunoblot method; type: cell-based; procedure, shortened: as §1
Chain of Tyrosine-protein kinase JAK2 (Homo sapiens), O60674 [V617F] (O60674 whole entry V617F): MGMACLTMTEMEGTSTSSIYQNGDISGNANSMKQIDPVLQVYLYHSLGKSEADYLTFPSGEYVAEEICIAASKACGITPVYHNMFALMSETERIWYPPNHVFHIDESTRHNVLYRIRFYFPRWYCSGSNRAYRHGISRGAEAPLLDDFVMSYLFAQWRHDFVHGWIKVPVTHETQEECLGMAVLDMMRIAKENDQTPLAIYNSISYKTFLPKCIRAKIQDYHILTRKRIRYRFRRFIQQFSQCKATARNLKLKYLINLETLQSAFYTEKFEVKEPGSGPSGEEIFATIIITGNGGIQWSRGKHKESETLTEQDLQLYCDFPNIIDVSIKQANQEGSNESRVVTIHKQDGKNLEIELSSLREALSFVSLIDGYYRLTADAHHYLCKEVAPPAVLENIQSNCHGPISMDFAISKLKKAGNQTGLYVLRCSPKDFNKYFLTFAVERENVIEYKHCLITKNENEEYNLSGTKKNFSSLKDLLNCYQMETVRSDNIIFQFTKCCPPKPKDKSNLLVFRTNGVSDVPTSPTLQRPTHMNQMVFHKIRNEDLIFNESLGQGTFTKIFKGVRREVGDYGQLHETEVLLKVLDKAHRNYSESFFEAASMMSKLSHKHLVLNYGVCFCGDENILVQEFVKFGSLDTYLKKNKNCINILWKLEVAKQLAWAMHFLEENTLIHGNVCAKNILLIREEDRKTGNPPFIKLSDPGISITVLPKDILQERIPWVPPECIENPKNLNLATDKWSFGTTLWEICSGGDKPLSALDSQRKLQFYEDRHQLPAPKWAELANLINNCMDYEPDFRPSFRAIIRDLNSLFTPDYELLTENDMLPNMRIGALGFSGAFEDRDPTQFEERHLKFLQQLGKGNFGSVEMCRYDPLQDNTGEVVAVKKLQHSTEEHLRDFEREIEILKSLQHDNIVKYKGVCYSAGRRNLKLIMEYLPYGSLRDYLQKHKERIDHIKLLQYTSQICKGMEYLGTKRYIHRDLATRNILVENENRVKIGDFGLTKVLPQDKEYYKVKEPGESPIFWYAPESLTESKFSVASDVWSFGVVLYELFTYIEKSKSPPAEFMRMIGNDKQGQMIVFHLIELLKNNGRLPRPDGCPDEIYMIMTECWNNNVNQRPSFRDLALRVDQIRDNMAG

Chain of Tyrosine-protein kinase JAK3 (Homo sapiens) (P52333 whole entry): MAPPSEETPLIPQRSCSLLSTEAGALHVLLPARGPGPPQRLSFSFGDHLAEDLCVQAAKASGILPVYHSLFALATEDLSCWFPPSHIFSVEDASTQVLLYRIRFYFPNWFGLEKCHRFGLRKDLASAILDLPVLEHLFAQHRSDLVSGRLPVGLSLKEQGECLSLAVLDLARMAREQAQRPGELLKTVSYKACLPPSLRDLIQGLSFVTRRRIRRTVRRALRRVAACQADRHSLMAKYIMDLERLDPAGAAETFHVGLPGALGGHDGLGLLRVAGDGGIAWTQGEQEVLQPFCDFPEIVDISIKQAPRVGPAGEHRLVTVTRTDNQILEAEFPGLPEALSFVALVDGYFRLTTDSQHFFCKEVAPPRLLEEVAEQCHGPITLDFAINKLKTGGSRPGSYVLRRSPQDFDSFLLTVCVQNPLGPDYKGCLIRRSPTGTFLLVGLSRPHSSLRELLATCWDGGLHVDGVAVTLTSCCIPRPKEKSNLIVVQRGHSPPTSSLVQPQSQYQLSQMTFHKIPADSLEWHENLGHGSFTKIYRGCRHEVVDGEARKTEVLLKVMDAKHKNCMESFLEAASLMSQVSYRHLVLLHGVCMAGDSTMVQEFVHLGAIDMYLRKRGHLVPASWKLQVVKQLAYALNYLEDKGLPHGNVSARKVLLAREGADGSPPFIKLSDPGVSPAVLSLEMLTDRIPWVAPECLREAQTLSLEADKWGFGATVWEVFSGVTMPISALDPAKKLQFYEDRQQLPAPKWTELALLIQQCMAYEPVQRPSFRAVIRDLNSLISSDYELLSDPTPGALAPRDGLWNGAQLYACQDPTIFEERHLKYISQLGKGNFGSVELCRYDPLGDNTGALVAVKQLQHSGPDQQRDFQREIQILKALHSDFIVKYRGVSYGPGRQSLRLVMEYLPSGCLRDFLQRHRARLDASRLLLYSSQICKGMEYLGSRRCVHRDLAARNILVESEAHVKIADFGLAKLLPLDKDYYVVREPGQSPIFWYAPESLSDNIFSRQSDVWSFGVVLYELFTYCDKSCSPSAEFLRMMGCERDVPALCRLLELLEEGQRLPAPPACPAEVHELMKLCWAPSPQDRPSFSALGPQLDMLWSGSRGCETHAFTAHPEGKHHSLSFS

## O=C(CCCCCCOc1ccc2cc1COC/C=C/COCc1cccc(c1)-c1ccnc(n1)N2)NO
[1]
  inhibition: 55%
Histone deacetylase 2
  IC50: 49 nM
[2]
  inhibition: 14%
[3]
  Activity: 5.7%
[4]
  IC50: 4000 nM
cells
  IC50: 940 nM
[5]
  inhibition: Active
MOLM-14 [6]
  Activity: 13.3%
MOLM-14 [7]
  Activity: 5%
MOLM-14 [8]
  Activity: 0.3%
[9]
  inhibition: Active
